The source made the active and inactive calls. The rule behind the calls is not given here.
What was measured:
[1] = target: T1, Protein cereblon/SWI/SNF-related matrix-associated actin-dependent regulator of chromatin subfamily A member 2 (Homo sapiens, UniProt P51531+Q96SW2); assay: PROTAC activity at CRBN/SMARCA2 in human H322 cells harboring SMARCA4 mutant assessed as induction of SMARCA2 degradation at 1 uM in presence of bortezomib by immunoblot analysis; format: cell-based
[2] = target: T1, Protein cereblon/SWI/SNF-related matrix-associated actin-dependent regulator of chromatin subfamily A member 2; assay: PROTAC activity at CRBN/SMARCA2 in CRBN knockout human H322 cells harboring SMARCA4 mutant assessed as induction of SMARCA2 degradation at 1 uM by immunoblot analysis; format: cell-based
[3] = Drug metabolism in mouse liver microsomes assessed as Mono-oxygenation and hydrogenation mediated M1 metabolite formation at 10 uM incubated for 60 mins by LC-UV-HRMS analysis; format: ADME, Microsome; settings: 1 h
Outline: (§1)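 Compound at 10 μM incubated with mouse liver microsomes at 37 °C for 60 min. Metabolites detected by LC-UV-HRMS, structures proposed from MS and MS2 data, and each metabolite given as a percentage.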

[4] = Antitumor activity against human NCI-H1568 cells harboring SMARCA4 mutant xenografted in female athymic nude mouse assessed as tumor growth inhibition at 40 mg/kg, po administered once daily via gavage for 13 days relative to control; format: functional; settings: NCI-H1568, 312 h, time 13 day, read-out: TGI
Outline: (§2)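 Cells (H1568 2 × 10^6, H2023 10 × 10^6, HCC515 5 × 10^6) in PBS:Matrigel 1:1, 200 μL, injected subcutaneously into flanks of 6–8-week-old females. Randomized at mean tumor volume 60 mm3 (H1568) or <200 mm3 (others). Dosed in 0.5% methylcellulose + 0.2–1% Tween-80, sonicated on ice. Caliper tumor volume and body weight tracked, mean ± SEM.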

[5] = Toxicity in female athymic nude mouse xenografted with human NCI-H1568 cells harboring SMARCA4 mutant assessed as change in body weight at 40 mg/kg, po administered once daily via gavage for 13 days relative to control; format: organism-based; settings: in vivo, 312 h, time 13 day; outline: as §2
[6] = Drug concentration in CRBN I391V mutant mouse plasma at 80 mg/kg, po administered once daily for 3 days and measured at 24 hrs post last dose; format: ADME, organism-based; settings: time 3 day
Outline: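 Oral dosing once daily for 3 days: 5–80 mg/kg in C57BL/6 mice, 10–80 mg/kg in CrbnI391V mice. Euthanized 24 h after last dose. Plasma drug level measured. Spleen SMARCA2 by Western blot against actin loading control, relative to vehicle.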

[7] = In vivo PROTAC activity at CRBN I391V mutant/SMARCA2 in mouse assessed as SMARCA2 degradation in spleen at 80 mg/kg, po administered once daily for 3 days and measured at 24 hrs post last dose by Western blotting analysis relative to control; format: functional; settings: time 3 day
Outline: (§3)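 CrbnI391V mice given 10, 20, 40 or 80 mg/kg or vehicle orally once daily for 3 days. Euthanised 24 h after the last dose. Spleen SMARCA2 measured by Western blot with actin as loading control, relative to vehicle. Plasma drug level measured at the same time.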

[8] = In vivo PROTAC activity at CRBN I391V mutant/SMARCA2 in mouse assessed as SMARCA2 degradation in spleen at 10 to 80 mg/kg, po administered once daily for 3 days and measured at 24 hrs post last dose by Western blotting analysis relative to control; format: functional; settings: dose 10-80 mg/kg, time 3 day; outline: as §3
[9] = Toxicity in immunocompromised mouse xenografted with human NCI-H1568 cells assessed as drug tolerance at 80 mg/kg, administered once daily for 21 days; format: organism-based; settings: in vivo, 504 h, time 21 day
NCI-H2030 [10] = assay: Antitumor activity against human NCI-H2030 cells harboring KRAS G12C mutant/SMARCA4 mutant assessed as cell growth inhibition incubated for 7 days by Incucyte S3 analysis; format: functional, cell-based; settings: time 7.0 day
Outline: (§4)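 H2030 cells plated at 500 per well and grown overnight at 37 °C. Treated with 3-fold dilutions of sotorasib, test agent, or both. Confluency imaged every 4 h for 7 days on IncuCyte S3. Synergy scored as Bliss/Lowe consensus, >10 taken as synergy.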

NCI-H2030 [11] = assay: Synergistic antitumor activity against human NCI-H2030 cells harboring KRAS G12C mutant/SMARCA4 mutant assessed as cell growth inhibition at 1 uM incubated for 7 days in presence of sotorasib by Incucyte S3 analysis; format: functional, cell-based; settings: time 7.0 day; outline: as §4
[12] = target: T1, Protein cereblon/SWI/SNF-related matrix-associated actin-dependent regulator of chromatin subfamily A member 2; assay: PROTAC activity at CRBN/SMARCA2 in human H322 cells harboring SMARCA4 mutant assessed as induction of SMARCA2 degradation at 0.1 uM in presence of pomalidomide by immunoblot analysis; format: cell-based
[13] = target: Transcriptional coactivator YAP1 (Homo sapiens) (UniProt P46937); assay: Induction of YAP1 phosphorylation at S109 residue in human H322 cells harboring SMARCA4 mutant at 0.1 uM incubated for 96 hrs by immunoblot analysis; format: cell-based; settings: filed as activator
Chain of Transcriptional coactivator YAP1 (Homo sapiens) (P46937 whole entry): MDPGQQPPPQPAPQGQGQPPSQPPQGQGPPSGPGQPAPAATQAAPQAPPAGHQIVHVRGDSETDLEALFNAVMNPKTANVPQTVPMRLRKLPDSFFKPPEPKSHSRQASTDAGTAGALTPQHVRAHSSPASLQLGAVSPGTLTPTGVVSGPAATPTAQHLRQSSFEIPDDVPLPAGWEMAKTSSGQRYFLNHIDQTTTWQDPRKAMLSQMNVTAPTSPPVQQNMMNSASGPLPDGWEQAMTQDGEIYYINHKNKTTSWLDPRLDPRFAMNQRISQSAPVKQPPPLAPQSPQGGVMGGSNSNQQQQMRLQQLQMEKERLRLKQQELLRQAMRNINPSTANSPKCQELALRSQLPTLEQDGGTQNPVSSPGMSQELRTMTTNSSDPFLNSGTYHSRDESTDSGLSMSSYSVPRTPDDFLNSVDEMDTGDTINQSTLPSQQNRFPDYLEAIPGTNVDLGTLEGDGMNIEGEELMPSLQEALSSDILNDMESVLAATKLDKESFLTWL

[14] = Drug metabolism in mouse liver microsomes assessed as hydrolysis mediated M3 metabolite formation at 10 uM incubated for 60 mins by LC-UV-HRMS analysis; format: ADME, Microsome; settings: 1 h; outline: as §1
NCI-H2030 [15] = assay: Antitumor activity against human NCI-H2030 cells harboring SMARCA4 mutant xenografted in female athymic nude mouse assessed as tumor growth inhibition at 5 mg/kg, po administered once daily via gavage for 17 days relative to control; format: functional; settings: NCI-H2030, 408 h, time 17 day, read-out: TGI
Outline: (§5)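 10 × 10^6 H2030 cells in PBS:Matrigel 1:1, 200 μL, injected subcutaneously into flanks of 6–8-week-old females. Randomized at mean tumor volume <200 mm3. Oral gavage once daily in 10% DMSO, 40% PEG300, 1% Tween-80, 49% saline. Caliper tumor volume and body weight monitored, mean ± SEM.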

[16] = Toxicity in female athymic nude mouse xenografted with human NCI-H2023 cells harboring SMARCA4 mutant assessed as change in body weight at 5 mg/kg, po administered once daily via gavage for 19 days relative to control; format: organism-based; settings: in vivo, 456 h, time 19 day; outline: as §2
[17] = Toxicity in female athymic nude mouse xenografted with human NCI-H2030 cells harboring SMARCA4 mutant assessed as change in body weight at 5 mg/kg, po administered once daily via gavage for 17 days relative to control; format: organism-based; settings: in vivo, 408 h, time 17 day; outline: as §5
[18] = In vivo PROTAC activity at CRBN/SMARCA2 in female athymic nude mouse xenografted with human NCI-H2023 cells harboring SMARCA4 mutant assessed as SMARCA2 degradation at 5 mg/kg, po administered once daily via gavage for 19 days by Western blotting analysis relative to control; format: functional; settings: time 19 day
Outline: (§6)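 Female nude mice aged 6–8 weeks carried subcutaneous flank xenografts in PBS/Matrigel 1:1: H2023 at 10 × 10^6 cells or HCC515 at 5 × 10^6 cells. Randomised below 200 mm3. 5 mg/kg or vehicle given by oral gavage once daily for 19 days in 0.5% methylcellulose with Tween-80 (0.2% for H2023, 1% for HCC515). Tumours collected 24 h after dosing. SMARCA2 measured by Western blot against β-actin, relative to vehicle.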

[19] = In vivo PROTAC activity at CRBN/SMARCA2 in female athymic nude mouse xenografted with human HCC515 cells harboring SMARCA4 mutant assessed as SMARCA2 degradation at 5 mg/kg, po administered once daily via gavage for 19 days by Western blotting analysis relative to control; format: functional; settings: time 19 day; outline: as §6

| Compound | Activity [1] | Activity [2] | Drug metabolism [3] | inhibition in vivo at 40 mg/kg [4] [%] | Activity [5] [%] | concentration at 72 h [6] [nM] | Activity [7] [%] | Activity [8] [%] | Activity [9] | Activity (NCI-H2030 [10]) | Activity (NCI-H2030 [11]) | Activity [12] | Activity [13] | Drug metabolism [14] | inhibition in vivo at 5 mg/kg (NCI-H2030 [15]) [%] | Activity [16] [%] | Activity [17] [%] | Activity [18] [%] | Activity [19] [%] |
| --- | --- | --- | --- | --- | --- | --- | --- | --- | --- | --- | --- | --- | --- | --- | --- | --- | --- | --- | --- |
| Nc1nnc(-c2ccccc2O)cc1N1CCN(Cc2ccc(N3CCC(CN4CCN(c5ccc6c(c5)C(=O)N(C5CCC(=O)NC5=O)C6=O)CC4)CC3)c(F)c2)CC1 (centres undefined) | inactive | inactive | metabolite_detected | 27.6 | < 10 | 2450 | 81 | 11 | Non-toxic | Active; Minimal Inhibition Observed | Active; Robust Synergistic Growth Inhibition Observed | – | – | – | – | – | – | – | – |
| Nc1nnc(-c2ccccc2O)cc1N1CCN(Cc2ccc(N3CCN(CCOc4cccc5c4C(=O)N(C4CCC(=O)NC4=O)C5=O)CC3)c(F)c2)CC1 (centres undefined) | – | – | – | – | – | – | – | – | – | – | – | inactive | Active | metabolite_detected | 93.4 | < 10 | < 20 | 76 | 96 |

Source: ChEMBL document CHEMBL6134900 (J Med Chem, 2025)
